From ChEMBL document CHEMBL1148735, “4-Substituted trinems as broad spectrum beta-lactamase inhibitors: structure-based design, synthesis, and biological activity” (J Med Chem, 2007)

Columns and labels:
[1] = target: T1, Beta-lactamase SHV-1 (Escherichia coli, UniProt P0AD63); test: Inhibition of Escherichia coli SHV1
T1 sequence (P0AD63 whole entry): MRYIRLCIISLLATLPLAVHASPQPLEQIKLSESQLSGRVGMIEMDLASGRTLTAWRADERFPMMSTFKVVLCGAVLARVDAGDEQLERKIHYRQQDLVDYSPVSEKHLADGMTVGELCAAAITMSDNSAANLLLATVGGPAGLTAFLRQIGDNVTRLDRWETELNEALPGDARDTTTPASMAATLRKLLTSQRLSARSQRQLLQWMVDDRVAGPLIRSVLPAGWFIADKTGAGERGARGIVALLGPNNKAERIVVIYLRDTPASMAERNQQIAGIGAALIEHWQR
How it was run: (§1)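 Recombinant β-lactamase, expressed in the pET system without its signal peptide and carrying an N-terminal His6 tag, purified on Ni-NTA. Inhibitor made as a 50 mM DMSO stock, then diluted in 50 mM phosphate pH 7 with 10% DMSO final. Enzyme and inhibitor preincubated 10 min at 37 °C. Started with prewarmed nitrocefin; A490 read every 30 s for 10 min at 37 °C.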

[2] = target: Beta-lactamase TEM (Escherichia coli, UniProt P62593); test: Inhibition of Escherichia coli TEM1; how it was run: as §1
[3] = target: Beta-lactamase (Enterobacter cloacae, UniProt P05364); test: Inhibition of Enterobacter cloacae AmpC
Sequence of Beta-lactamase (P05364 whole entry): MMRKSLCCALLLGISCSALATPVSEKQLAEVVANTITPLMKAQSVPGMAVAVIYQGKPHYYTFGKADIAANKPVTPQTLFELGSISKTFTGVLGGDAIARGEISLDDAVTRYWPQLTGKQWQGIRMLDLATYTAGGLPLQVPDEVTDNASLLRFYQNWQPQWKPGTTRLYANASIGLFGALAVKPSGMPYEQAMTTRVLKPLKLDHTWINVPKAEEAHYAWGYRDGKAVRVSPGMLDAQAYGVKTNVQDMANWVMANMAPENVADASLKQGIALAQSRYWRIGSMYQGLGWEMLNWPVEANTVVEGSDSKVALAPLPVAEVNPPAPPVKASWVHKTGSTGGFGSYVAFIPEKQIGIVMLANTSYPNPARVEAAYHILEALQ

Sequence of Beta-lactamase TEM (P62593 whole entry): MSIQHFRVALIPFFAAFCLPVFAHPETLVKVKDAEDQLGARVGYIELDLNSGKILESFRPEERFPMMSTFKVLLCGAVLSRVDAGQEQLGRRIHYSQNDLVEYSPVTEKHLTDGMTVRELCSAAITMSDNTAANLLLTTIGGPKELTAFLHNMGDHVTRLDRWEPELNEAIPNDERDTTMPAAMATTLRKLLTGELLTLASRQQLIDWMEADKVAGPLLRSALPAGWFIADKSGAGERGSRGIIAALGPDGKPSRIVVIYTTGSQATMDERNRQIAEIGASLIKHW

Structure (SMILES)	IC50 [1] [nM]	IC50 [2] [nM]	IC50 [3] [nM]
C/C=C1/C(=O)N2C(C(=O)O)=C3[C@@H](OCC)CCC[C@@H]3[C@H]12	385	57	229
C/C=C1/C(=O)N2C(C(=O)O)=C3[C@@H](OCCCC)CCC[C@@H]3[C@H]12	206	32	720
C/C=C1/C(=O)N2C(C(=O)O)=C3[C@@H](CCC[C@H]3OCC)[C@H]12	284	22	295
C/C=C1/C(=O)N2C(C(=O)O)=C3[C@@H](OCCF)CCC[C@@H]3[C@H]12	148	21	1020
C/C=C1/C(=O)N2C(C(=O)O)=C3[C@@H](OC(C)C)CCC[C@@H]3[C@H]12	340	39	341
C/C=C1/C(=O)N2C(C(=O)O)=C3[C@@H](CCC[C@H]3OCCCC)[C@H]12	219	12	430
C/C=C1/C(=O)N2C(C(=O)O)=C3[C@@H](OCCC#N)CCC[C@@H]3[C@H]12	152	18	209
